Measured values: ChEMBL document CHEMBL1146324, “Discovery of (Z)-2-phenyl-3-(1H-pyrrol-2-yl)acrylonitrile derivatives active against Haemonchus contortus and Ctenocephalides felis (cat flea)” (2007)
The source made the active and inactive calls. The rule behind the calls is not given here.

Assays:
Haemonchus contortus [1] = assay: Parasiticidal activity against Haemonchus contortus McMaster; assay type: functional
Procedure, shortened: (§1)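 Larval development assay with Haemonchus contortus larvae. The endpoint was LD99, and the assay was performed by an external screening contractor.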

Ctenocephalides felis [2] = assay: Parasiticidal activity against Ctenocephalides felis after 24 hrs; assay type: functional; design: concentration or dose not given beside the values
Procedure, shortened: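 Single-dose in vitro cat flea assay: compound in acetone (0.5 mL) coated on the base of four 100 mL flasks at 1.26 µg/cm². Flasks held at 25 ± 1 °C and 75 ± 5% humidity for 24 h. Dead fleas counted per flask, and pooled data expressed as percent mortality.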

Saccharomyces cerevisiae = assay: Parasiticide activity against Saccharomyces cerevisiae; assay type: functional, organism-based
Ctenocephalides felis [3] = assay: Parasiticidal activity against Ctenocephalides felis; assay type: functional
[4] = system: Teladorsagia circumcincta; assay: Parasiticidal activity against Ostertagia circumcincta McMaster; assay type: functional
Haemonchus contortus [5] = assay: Parasiticidal activity against benzimidazole-resistant Haemonchus contortus Lawes; assay type: functional; procedure, shortened: as §1
Haemonchus contortus [6] = assay: Parasiticidal activity against levamisole-resistant Haemonchus contortus Lawes; assay type: functional; procedure, shortened: as §1
Haemonchus contortus [7] = assay: Parasiticidal activity against avermectin-resistant Haemonchus contortus CAVR; assay type: functional; procedure, shortened: as §1
[8] = system: Trichostrongylus colubriformis; assay: Parasiticidal activity against Trichostrongylus colubriformis; assay type: functional
Bacillus subtilis = assay: Parasiticidal activity against Bacillus subtilis; assay type: functional
[9] = Cytotoxicity against mouse NS1 cells; assay type: functional
Ctenocephalides felis [10] = assay: Parasiticidal activity against Ctenocephalides felis after 8 hrs; assay type: functional
Procedure, shortened: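 Cat flea contact assay: compound applied in acetone to the base of four flasks at 1.26 µg/cm², held at 25 ± 1 °C and 75 ± 5% humidity. Dead fleas counted at 8 h, and pooled counts converted to percent mortality.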

Row | SMILES | LD99 (Haemonchus contortus [1]) [µM] | Activity (Ctenocephalides felis [2]) [%] | other results
1 | N#C/C(=C\c1ccc[nH]1)c1ccc([N+](=O)[O-])cc1 | >63 | 6 | –
2 | N#CC(C#N)=Cc1cc(Cl)c(Cl)[nH]1 | 1.8 | – | Activity (Saccharomyces cerevisiae): inactive; Activity (Ctenocephalides felis [3]): inactive; LD99 [4]: 2.2 µM; LD99 (Haemonchus contortus [5]): 2.2 µM; LD99 (Haemonchus contortus [6]): 2.2 µM; LD99 (Haemonchus contortus [7]): 2.2 µM; LD99 [8]: 9 µM; LD99 (Bacillus subtilis): 1.7 µM; LD99 [9]: 13 µM
3 | N#C/C(=C\c1ccc[nH]1)c1cccc(C(F)(F)F)c1 | 3.6 | 56 | LC50 (Ctenocephalides felis [3]): 9.9 ug/sq.cm
4 | N#C/C(=C\c1ccc[nH]1)c1ccc(F)c(F)c1 | 7.6 | 17 | –
5 | N#Cc1nn(-c2c(Cl)cc(C(F)(F)F)cc2Cl)c(N)c1[S+]([O-])C(F)(F)F (stereo not given) [FIPRONIL] | – | – | LC50 (Ctenocephalides felis [3]): 0.018 ug/sq.cm
6 | N#C/C(=C\c1cc(Br)c[nH]1)c1ccc(Cl)cc1 | 1.5 | 23 | –
7 | N#C/C(=C\c1ccc[nH]1)c1ccc(F)cc1F | 11 | 5 | –
8 | CCOCn1cccc1/C=C(\C#N)c1ccc(Cl)cc1 | 19 | – | Activity (Ctenocephalides felis [10]): 6%
9 | N#C/C(=C\c1ccc[nH]1)c1ccccc1 | 2.4 | 98 | LC50 (Ctenocephalides felis [3]): 0.26 ug/sq.cm
10 | N#C/C(=C\c1cc(Br)c[nH]1)c1cccc(C(F)(F)F)c1 | 9.5 | – | –
11 | COC(=O)n1cccc1/C=C(\C#N)c1ccc(Cl)cc1 | 4.4 | 16 | –
12 | N#C/C(=C\c1ccc[nH]1)c1ccc(Br)cc1 | 0.84 | 42 | –
13 | N#C/C(=C\c1ccc[nH]1)c1ccc(Cl)cc1Cl | 11 | 8 | –
14 | N#C/C(=C\c1ccc[nH]1)c1ccc(Cl)c(Cl)c1 | 2.9 | 41 | –
15 | CCc1ccc(/C(C#N)=C/c2ccc[nH]2)cc1 | 4 | 58 | –
16 | N#C/C(=C\c1ccc[nH]1)c1ccc(Cl)cc1F | 10 | 5 | –

Row | SMILES | LD99 (Haemonchus contortus [1]) [µM] | Activity (Ctenocephalides felis [2]) [%] | other results
17 | CCN(CC)C(=O)n1cccc1/C=C(\C#N)c1ccc(Cl)cc1 | 11 | 8 | –
18 | c1ccc([C@H]2CN3CCSC3=N2)cc1 [LEVAMISOLE] | 0.66 | – | –
19 | N#C/C(=C\c1ccc[nH]1)c1ccc(F)cc1Cl | 12 | 30 | –
20 | CC(C)(C)c1ccc(/C(C#N)=C/c2ccc[nH]2)cc1 | 13 | 87 | LC50 (Ctenocephalides felis [3]): 0.48 ug/sq.cm
21 | Cc1ccccc1/C(C#N)=C/c1ccc[nH]1 | 18 | 100 | LC50 (Ctenocephalides felis [3]): 0.08 ug/sq.cm
22 | Cc1ccc(/C(C#N)=C/c2ccc[nH]2)cc1 | 4.5 | 69 | –
23 | Cc1cccc(/C(C#N)=C/c2ccc[nH]2)c1 | 6 | 42 | –
24 | N#C/C(=C\c1ccc[nH]1)c1ccccc1C#N | >68 | 11 | –
25 | Cc1cc(C(C#N)c2ccc(Cl)cc2)c(Cl)cc1NC(=O)c1cc(I)cc(I)c1O (stereo not given) [CLOSANTEL] | 9.4 | – | –
26 | N#C/C(=C\c1ccc[nH]1)c1ccccc1Br | 12 | 30 | –
27 | N#C/C(=C\c1ccc[nH]1)c1ccc(C#N)cc1 | 46 | 44 | –
28 | N#C/C(=C\c1ccc[nH]1)c1cccc(Cl)c1 | 3.3 | 28 | –
29 | N#C/C(=C\c1cc(Br)c[nH]1)c1cccc(F)c1 | 38 | 18 | –
30 | N#C/C(=C\c1ccc[nH]1)c1c(F)cccc1F | 52 | 17 | –
31 | N#C/C(=C\c1ccc[nH]1)c1ccccc1Cl | 12 | 19 | –
